Drawing on ChEMBL document CHEMBL1134286, “Novel erythromycin derivatives with aryl groups tethered to the C-6 position are potent protein synthesis inhibitors and active against multidrug-resistant respiratory pathogens” (J Med Chem, 2001), this text covers MIC for eleven molecules.

Values after ≈ are worked out from the molar mass of the structure shown.

What all share (assay type): functional
Assay [1] can be described thus: Minimum inhibitory concentration against Streptococcus pneumoniae 5737 MLSB. A digest of the protocol: (§1)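 MICs were determined by agar dilution following National Committee for Clinical Laboratory Standards recommendations. Values are in µg/mL.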
A short description of assay [2]: Minimum inhibitory concentration against Streptococcus pyogenes EES 61 Ery-S. A digest of the protocol: as §1
In assay [3] the test system is Staphylococcus aureus. Put plainly: Minimum inhibitory concentration against Staphylococcus aureus A 5278 MLSB-c. A digest of the protocol: as §1
Assay [4] is described as follows: Minimum inhibitory concentration against Haemophilus influenzae DILL Amp-R. A digest of the protocol:
as §1

The nature of assay [5]: Minimum inhibitory concentration against Streptococcus pyogenes PIU2548 efflux. A digest of the protocol:
as §1

Assay [6] has as its system Streptococcus pneumoniae. Description: Minimum inhibitory concentration against Streptococcus pneumoniae ATCC 6303 Ery-S. A digest of the protocol:
as §1

Assay [7] concerns Staphylococcus aureus. Description: Minimum inhibitory concentration against Staphylococcus aureus ATCC 6538PEry-S. Conditions: ATCC 6538P. A digest of the protocol:
as §1

For assay [8], the system named is Streptococcus pneumoniae. Description: Minimum inhibitory concentration against Streptococcus pneumoniae 5649 efflux. A digest of the protocol:
as §1

The nature of assay [9]: Minimum inhibitory concentration against Streptococcus pyogenes 930MLSB. A digest of the protocol: as §1
Assay [10] deals with Staphylococcus aureus. Description: Minimum inhibitory concentration against Staphylococcus aureus A 5177 MLSB-i. A digest of the protocol: as §1

Turning to `CC[C@H]1OC(=O)[C@H](C)C(=O)[C@H](C)[C@@H](O[C@@H]2O[C@H](C)C[C@H](N(C)C)[C@H]2O)[C@](C)(OCCCc2ccccc2)C[C@@H](C)C(=O)[C@H](C)[C@@H](O)[C@]1(C)O`, the MIC is 32 µg/mL (≈ 46.2 µM) in assay [1]; 0.5 µg/mL (≈ 0.723 µM) in assay [2]; above 100 µg/mL against Staphylococcus aureus [3]; above 64 µg/mL in assay [4]; 4 µg/mL (≈ 5.78 µM) in assay [5]; 1 µg/mL (≈ 1.45 µM) in the assay on Streptococcus pneumoniae [6]. In addition, the MIC against Staphylococcus aureus [7] is 6.2 µg/mL (≈ 8.96 µM); against Streptococcus pneumoniae [8], 1 µg/mL (≈ 1.45 µM); in assay [9], 64 µg/mL (≈ 92.5 µM); against Staphylococcus aureus [10] it was 6.2 µg/mL (≈ 8.96 µM).

Take `CC[C@H]1OC(=O)[C@H](C)C(=O)[C@H](C)[C@@H](O[C@@H]2O[C@H](C)C[C@H](N(C)C)[C@H]2O)[C@](C)(OC/C=C/c2ccc3ccccc3n2)C[C@@H](C)C(=O)[C@H](C)[C@H]2NC(=O)O[C@@]21C`: the MIC in assay [1] was 64 µg/mL (≈ 83.6 µM); in [2] it was 0.125 µg/mL (≈ 0.163 µM); in the assay with Staphylococcus aureus [3], above 100 µg/mL; in assay [4], 8 µg/mL (≈ 10.4 µM); in assay [5], 1 µg/mL (≈ 1.31 µM); with Streptococcus pneumoniae [6] it was 0.125 µg/mL (≈ 0.163 µM). Moreover, the MIC with Staphylococcus aureus [7] was determined as 0.39 µg/mL (≈ 0.509 µM); with Streptococcus pneumoniae [8], 1 µg/mL (≈ 1.31 µM); in assay [9] it was 16 µg/mL (≈ 20.9 µM); against Staphylococcus aureus [10] it was 0.39 µg/mL (≈ 0.509 µM).

As to `C=CCO[C@]1(C)C[C@@H](C)C(=O)[C@H](C)[C@H]2NC(=O)O[C@]2(C)[C@@H](CC)OC(=O)[C@H](C)[C@@H](O[C@H]2C[C@@](C)(OC)[C@@H](O)[C@H](C)O2)[C@H](C)[C@H]1O[C@@H]1O[C@H](C)C[C@H](N(C)C)[C@H]1O`, the MIC in assay [1] is above 128 µg/mL; in assay [2], 0.03 µg/mL (≈ 0.0375 µM); against Staphylococcus aureus [3], above 100 µg/mL; in assay [4], 2 µg/mL (≈ 2.5 µM); in [5], 8 µg/mL (≈ 10 µM); in the assay with Streptococcus pneumoniae [6] it was 0.03 µg/mL (≈ 0.0375 µM). In addition, the MIC against Staphylococcus aureus [7] was 0.2 µg/mL (≈ 0.25 µM); against Streptococcus pneumoniae [8], 2 µg/mL (≈ 2.5 µM); in assay [9] it was above 128 µg/mL; in the assay on Staphylococcus aureus [10], 0.78 µg/mL (≈ 0.976 µM).

With `C=CCO[C@]1(C)C[C@@H](C)C(=O)[C@H](C)[C@H]2N(C)C(=O)O[C@]2(C)[C@@H](CC)OC(=O)[C@H](C)C(=O)[C@H](C)[C@H]1O[C@@H]1O[C@H](C)C[C@H](N(C)C)[C@H]1O`, the MIC is above 128 µg/mL in [1]; 0.5 µg/mL (≈ 0.766 µM) in assay [2]; above 100 µg/mL against Staphylococcus aureus [3]; above 128 µg/mL in assay [4]; 2 µg/mL (≈ 3.06 µM) in assay [5]; 0.5 µg/mL (≈ 0.766 µM) in the assay with Streptococcus pneumoniae [6]. For the same molecule, the MIC is 6.2 µg/mL (≈ 9.5 µM) in the assay on Staphylococcus aureus [7], 0.5 µg/mL (≈ 0.766 µM) in the assay on Streptococcus pneumoniae [8], above 128 µg/mL in assay [9] and 6.2 µg/mL (≈ 9.5 µM) with Staphylococcus aureus [10].

With `CC[C@H]1OC(=O)[C@H](C)C(=O)[C@H](C)[C@@H](O[C@@H]2O[C@H](C)C[C@H](N(C)C)[C@H]2O)[C@](C)(OC/C=C/c2ccc3nnccc3c2)C[C@@H](C)C(=O)[C@H](C)[C@H]2NC(=O)O[C@@]21C`, the MIC in assay [1] was 1 µg/mL (≈ 1.3 µM); in assay [2] it was 0.03 µg/mL (≈ 0.0391 µM); in the assay on Staphylococcus aureus [3] it was above 100 µg/mL; in assay [4] it was 2 µg/mL (≈ 2.61 µM); in assay [5] it was 0.5 µg/mL (≈ 0.652 µM); against Streptococcus pneumoniae [6], 0.015 µg/mL (≈ 0.0196 µM). Further, the MIC with Staphylococcus aureus [7] was determined as 0.05 µg/mL (≈ 0.0652 µM); against Streptococcus pneumoniae [8], 0.5 µg/mL (≈ 0.652 µM); in [9] it was 4 µg/mL (≈ 5.22 µM); against Staphylococcus aureus [10], 0.05 µg/mL (≈ 0.0652 µM).

Take `CC[C@H]1OC(=O)[C@H](C)C(=O)[C@H](C)[C@@H](O[C@@H]2O[C@H](C)C[C@H](N(C)C)[C@H]2O)[C@](C)(OCCNCc2cnc3ccccc3c2)C[C@@H](C)C(=O)[C@H](C)[C@H]2NC(=O)O[C@@]21C`: the MIC was 4 µg/mL (≈ 5.11 µM) in assay [1]; 0.03 µg/mL (≈ 0.0383 µM) in assay [2]; above 100 µg/mL in the assay on Staphylococcus aureus [3]; 2 µg/mL (≈ 2.55 µM) in [4]; 2 µg/mL (≈ 2.55 µM) in [5]; 0.03 µg/mL (≈ 0.0383 µM) with Streptococcus pneumoniae [6]. Further, the MIC in the assay on Staphylococcus aureus [7] came out at 0.1 µg/mL (≈ 0.128 µM); in the assay with Streptococcus pneumoniae [8], 2 µg/mL (≈ 2.55 µM); in assay [9] it was 16 µg/mL (≈ 20.4 µM); against Staphylococcus aureus [10] it was 0.1 µg/mL (≈ 0.128 µM).

With `CC[C@H]1OC(=O)[C@H](C)C(=O)[C@H](C)[C@@H](O[C@@H]2O[C@H](C)C[C@H](N(C)C)[C@H]2O)[C@](C)(OCCNCCCc2cnc3ccccc3c2)C[C@@H](C)C(=O)[C@H](C)[C@H]2NC(=O)O[C@@]21C`, the MIC in [1] was 2 µg/mL (≈ 2.47 µM); in assay [2], 0.03 µg/mL (≈ 0.037 µM); in the assay with Staphylococcus aureus [3], above 100 µg/mL; in assay [4] it was 4 µg/mL (≈ 4.93 µM); in assay [5], 2 µg/mL (≈ 2.47 µM); in the assay on Streptococcus pneumoniae [6] it was 0.03 µg/mL (≈ 0.037 µM). For the same molecule, the MIC with Staphylococcus aureus [7] is 0.2 µg/mL (≈ 0.247 µM); with Streptococcus pneumoniae [8], 2 µg/mL (≈ 2.47 µM); in assay [9] it was above 100 µg/mL; against Staphylococcus aureus [10], 0.39 µg/mL (≈ 0.481 µM).

For the molecule `CC[C@H]1OC(=O)[C@H](C)[C@@H](O[C@H]2C[C@@](C)(OC)[C@@H](O)[C@H](C)O2)[C@H](C)[C@@H](O[C@@H]2O[C@H](C)C[C@H](N(C)C)[C@H]2O)[C@](C)(OC/C=C/c2cnc3ccccc3c2)C[C@@H](C)C(=O)[C@H](C)[C@H]2NC(=O)O[C@@]21C`, the MIC in assay [1] is 8 µg/mL (≈ 8.64 µM); in assay [2] it was 0.03 µg/mL (≈ 0.0324 µM); against Staphylococcus aureus [3], above 100 µg/mL; in [4], 2 µg/mL (≈ 2.16 µM); in [5] it was 1 µg/mL (≈ 1.08 µM); against Streptococcus pneumoniae [6] it was 0.03 µg/mL (≈ 0.0324 µM). The MIC stood at 0.2 µg/mL (≈ 0.216 µM) against Staphylococcus aureus [7], 1 µg/mL (≈ 1.08 µM) against Streptococcus pneumoniae [8], 8 µg/mL (≈ 8.64 µM) in assay [9] and 3.1 µg/mL (≈ 3.35 µM) with Staphylococcus aureus [10].

Consider `CC[C@H]1OC(=O)[C@H](C)C(=O)[C@H](C)[C@@H](O[C@@H]2O[C@H](C)C[C@H](N(C)C)[C@H]2O)[C@](C)(OC/C=C/c2cnc3ccccc3c2)C[C@@H](C)C(=O)[C@H](C)[C@H]2N(N)C(=O)O[C@]12C`, for which the MIC in [1] is 64 µg/mL (≈ 82 µM); in [2], 0.015 µg/mL (≈ 0.0192 µM); against Staphylococcus aureus [3], above 100 µg/mL; in assay [4], 2 µg/mL (≈ 2.56 µM); in assay [5] it was 0.5 µg/mL (≈ 0.64 µM); against Streptococcus pneumoniae [6] it was 0.015 µg/mL (≈ 0.0192 µM). Besides, the MIC came out at 0.1 µg/mL (≈ 0.128 µM) against Staphylococcus aureus [7], 0.25 µg/mL (≈ 0.32 µM) in the assay on Streptococcus pneumoniae [8], 64 µg/mL (≈ 82 µM) in assay [9] and 0.1 µg/mL (≈ 0.128 µM) against Staphylococcus aureus [10].

Consider `CC[C@H]1OC(=O)[C@H](C)C(=O)[C@H](C)[C@@H](O[C@@H]2O[C@H](C)C[C@H](N(C)C)[C@H]2O)[C@](C)(OC/C=C/c2cnc3ccccc3c2)C[C@@H](C)C(=O)[C@H](C)[C@H]2N(OC)C(=O)O[C@]12C`, for which the MIC in assay [1] is 64 µg/mL (≈ 80.4 µM); in assay [2], 0.03 µg/mL (≈ 0.0377 µM); in the assay on Staphylococcus aureus [3] it was above 100 µg/mL; in assay [4], 8 µg/mL (≈ 10.1 µM); in [5] it was 0.5 µg/mL (≈ 0.628 µM); against Streptococcus pneumoniae [6], 0.06 µg/mL (≈ 0.0754 µM). Also, the MIC in the assay with Staphylococcus aureus [7] was found to be 0.1 µg/mL (≈ 0.126 µM); against Streptococcus pneumoniae [8], 0.5 µg/mL (≈ 0.628 µM); in [9], 64 µg/mL (≈ 80.4 µM); against Staphylococcus aureus [10], 0.1 µg/mL (≈ 0.126 µM).

As to `CC[C@H]1OC(=O)[C@H](C)C(=O)[C@H](C)[C@@H](O[C@@H]2O[C@H](C)C[C@H](N(C)C)[C@H]2O)[C@](C)(OC/C=C/c2ccccc2)C[C@@H](C)C(=O)[C@H](C)[C@@H](O)[C@]1(C)O`, the MIC in [1] was 64 µg/mL (≈ 92.8 µM); in assay [2] it was 0.25 µg/mL (≈ 0.362 µM); in the assay on Staphylococcus aureus [3], above 100 µg/mL; in assay [4], 128 µg/mL (≈ 186 µM); in assay [5] it was 2 µg/mL (≈ 2.9 µM); in the assay on Streptococcus pneumoniae [6], 1 µg/mL (≈ 1.45 µM). The MIC against Staphylococcus aureus [7] came out at 1.56 µg/mL (≈ 2.26 µM); with Streptococcus pneumoniae [8] it was 2 µg/mL (≈ 2.9 µM); in assay [9], 64 µg/mL (≈ 92.8 µM); against Staphylococcus aureus [10] it was 1.56 µg/mL (≈ 2.26 µM).
